Measurements from ChEMBL document CHEMBL1139876, “Synthesis and study of L-dopa-glutathione codrugs as new anti-Parkinson agents with free radical scavenging properties” (J Med Chem, 2007).
≈ marks a conversion by molar mass, not a printed value. Calls of active or inactive are those of the source. No cut-off for these calls is given here.

What was measured:
[1] = Partition coefficient, log P at pH 7.4 by saturation shake flask method; type: physicochemical; settings: octanol/water
Procedure, shortened: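 log P measured by saturation shake-flask in n-octanol/phosphate buffer, pH 7.4. Concentrations in each layer quantified by C18 reverse-phase HPLC-UV against known standards. Means of three experiments ± SD.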

[2] = Solubility in 0.02 M hydrochloric acid buffer at pH 1.3; type: physicochemical
Procedure, shortened: (§1)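 Solubility in water and in buffers at pH 1.3, 5.0 and 7.4, determined by HPLC-UV peak areas correlated with known concentrations. Means of three experiments ± SD.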

[3] = Solubility in water; type: physicochemical; procedure, shortened: as §1
[4] = Solubility in 0.02 M phosphate buffer at pH 7.4; type: physicochemical; procedure, shortened: as §1
[5] = Solubility in 0.02 M sodium acetate buffer at pH 5.0; type: physicochemical; procedure, shortened: as §1
[6] = Chemical stability assessed as half life of hydrolysis in 0.02 M hydrochloric acid buffer at pH 1.3; type: physicochemical
Procedure, shortened: (§2)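 Chemical hydrolysis at 37 °C at pH 1.3, 5.0 and 7.4. Codrug concentration followed over time; Kobs and t1/2 taken by regression from slopes of semilogarithmic concentration–time plots. Means of three experiments ± SD.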

[7] = Chemical stability assessed as half life of hydrolysis in 0.02 M sodium acetate buffer at pH 5.0; type: physicochemical; procedure, shortened: as §2
[8] = Chemical stability assessed as half life of hydrolysis in 0.02 M phosphate buffer at pH 7.4; type: physicochemical; procedure, shortened: as §2
[9] = species on record: Homo sapiens; assay: Stability in human plasma assessed as half life of hydrolysis
[10] = Plasma concentration in Wistar rat at 65.46 mg/kg, po after 2 hrs; type: ADME, organism-based; design: dose 65.46 mg/kg, route oral
Procedure, shortened: (§3)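 Plasma L-dopa concentration–time profile in rats after oral administration, with sampling up to 8 h. Mean ± SE; each experiment in triplicate.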

[11] = tested on: Rattus norvegicus; assay: Antioxidant activity assessed as increase in glutathione peroxidase activity in Wistar rat plasma at 184.79 mg/kg, po after 1.5 hrs; type: functional
Procedure, shortened: (§4)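 Rats dosed by oral gavage; plasma SOD and GPx activities measured 1.5 h after administration, expressed as units/(g Hb). Mean ± SE of five experiments; P < 0.05 vs L-dopa-treated group.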

[12] = tested on: Rattus norvegicus; assay: Antioxidant activity assessed as decrease in SOD activity in Wistar rat plasma at 184.79 mg/kg, po after 1.5 hrs; type: functional; procedure, shortened: as §4
[13] = Pro-oxidant effect on Fe(2+)/H2O2-induced deoxyribose degradation relative to control; type: functional
Procedure, shortened: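 Deoxyribose degradation induced by Fe(II)/H2O2 in a medium of deoxyribose, phosphate buffer, EDTA and H2O2 with no enzymatic activity. Compounds tested from 1 to 50 µM.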

[14] = Stability in rat plasma assessed as half life of hydrolysis; type: ADME, cell-free
Procedure, shortened: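 Enzymatic hydrolysis at 37 °C in 80% human or rat plasma containing 20% 0.02 M phosphate buffer, pH 7.4, monitoring release of L-dopa. Fitted to first-order kinetics to give Kobs and t1/2. Means of three experiments ± SD.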

[15] = tested on: Rattus norvegicus; assay: Anxiolytic effect in Wistar rat assessed as […] in entries and time spent in open field center at 184.79 mg/kg, po after 1.5 hrs; type: functional, organism-based; design: dose 184.79 mg/kg
[16] = tested on: Rattus norvegicus; assay: Prolongation of plasma […] levels in Wistar rat at 184.79 mg/kg, po after 2 hrs; type: functional; procedure, shortened: as §3
[17] = tested on: Rattus norvegicus; assay: Induction of sustained release of […] levels in Wistar rat striatum at 184.79 mg/kg, po after 12 hrs; type: functional
Procedure, shortened: (§5)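 Oral dosing to rats at doses equimolar to L-dopa. Striatal L-dopa and dopamine measured over time by HPLC with electrochemical detection. Mean ± SE; each experiment in triplicate.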

[18] = tested on: Rattus norvegicus; assay: Induction of sustained release of dopamine levels in Wistar rat striatum at 184.79 mg/kg, po after 12 hrs; type: functional; procedure, shortened: as §5

SMILES	logD [1]	solubility [2] [µg/mL]	solubility [3] [µg/mL]	solubility [4] [µg/mL]	solubility [5] [µg/mL]	half-life [6] [h]	half-life [7] [h]	half-life [8] [h]	half-life [9] [h]	concentration at 2 h [10] [µg/mL]	half-life [14] [min]	Activity [11]	Activity [12]	Activity [13]	Activity [15]	Activity [16] [µg/mL]	Activity [17] [pmol/mg]	Activity [18] [pmol/kg]
N[C@@H](CCC(=O)N[C@@H](CS)C(=O)NCC(=O)N[C@H](Cc1ccc(O)c(O)c1)C(=O)O)C(=O)O	–	–	–	–	–	–	–	–	–	–	–	–	–	inactive	–	–	–	–
COC(=O)[C@H](CCC(=O)N[C@@H](CS)C(=O)NCC(=O)N[C@H](Cc1ccc(O)c(O)c1)C(=O)OC)NC(C)=O	–	–	–	–	–	–	–	–	–	–	–	–	–	–	Active	–	–	–
COC(=O)[C@H](CCC(=O)N[C@@H](CS)C(=O)NCC(=O)N[C@@H](Cc1ccc(O)c(O)c1)C(=O)OC)NC(C)=O [listing 2 of 2 here]	–	–	–	–	–	–	–	–	–	–	–	847.78 U/g.Hb	174.86 U/g.Hb	–	–	105	40	40

Further lines, with some results ahead:

logD [1]	solubility [2] [µg/mL]	solubility [3] [µg/mL]	solubility [4] [µg/mL]	solubility [5] [µg/mL]	half-life [6] [h]	half-life [7] [h]	half-life [8] [h]	half-life [9] [h]	concentration at 2 h [10] [µg/mL]	half-life [14] [min]	SMILES	Activity [11]	Activity [12]	Activity [13]	Activity [15]	Activity [16] [µg/mL]	Activity [17] [pmol/mg]	Activity [18] [pmol/kg]
0.89	35100 (≈ 63.1 mM)	27000 (≈ 48.6 mM)	25600 (≈ 46.1 mM)	25500 (≈ 45.8 mM)	20.1	40.8	7.22	0.0533	–	–	COC(=O)[C@H](CCC(=O)N[C@@H](CS)C(=O)NCC(=O)N[C@@H](Cc1ccc(O)c(O)c1)C(=O)OC)NC(C)=O [listing 1 of 2 here]	–	–	–	–	–	–	–
–	–	–	–	–	–	–	–	–	83	–	N[C@@H](Cc1ccc(O)c(O)c1)C(=O)O [LEVODOPA]	795.6 U/g	203.4 U/g.Hb	Dose-dependent effect	–	–	–	–
0.8	550 (≈ 1.13 mM)	320 (≈ 0.658 mM)	460 (≈ 0.946 mM)	690 (≈ 1.42 mM)	40.4	80.1	23.2	0.222	–	4.1	N[C@H](Cc1ccc(O)c(O)c1)C(=O)N[C@@H](CCC(=O)N[C@@H](CS)C(=O)NCC(=O)O)C(=O)O	–	–	–	–	–	–	–
0.94	2740 (≈ 4.92 mM)	7890 (≈ 14.2 mM)	3990 (≈ 7.17 mM)	3840 (≈ 6.9 mM)	31	69.3	15.1	0.0783	–	1.9	COC(=O)CNC(=O)[C@H](CS)NC(=O)CC[C@H](NC(=O)[C@@H](Cc1ccc(O)c(O)c1)NC(C)=O)C(=O)OC	821 U/g.Hb	200.59 U/g	–	Active	85	40	40
0.75	2150 (≈ 4.42 mM)	1800 (≈ 3.7 mM)	1930 (≈ 3.97 mM)	1670 (≈ 3.43 mM)	28.1	57.3	12.2	0.252	–	2.7	N[C@@H](CCC(=O)N[C@@H](CS)C(=O)NCC(=O)N[C@@H](Cc1ccc(O)c(O)c1)C(=O)O)C(=O)O	–	–	–	–	–	–	–
